Compound activity deposited in PubChem BioAssay by Sanford-Burnham Center for Chemical Genomics.
The list is not random: actives were taken first. Their share in the collection is about 1.7%.
DNMT1 block = human DNMT1 methyltransferase inhibitors, primary screen, biochemical, molecular beacon, fluorescence, HinP1I cleavage, uHTS | inhibition (reported as % activation of signal), % at 10 µM | hit rate 0.83% among 360,000 | AID 588458, 2011; in the data active = inhibition above about 50%
Scp-1 inhibitor = Scp-1 phosphatase inhibitors, primary screen, biochemical, colorimetric, uHTS; Carboxy-terminal domain RNA polymerase II polypeptide A small phosphatase 1 (Homo …; Recombinant Scp1, phosphopeptide, malachite green phosphate absorbance; inhibition, % at 20 µM; hit rate 0.88% among 340,000; AID 493091, 2011;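 active = inhibition above about 50% at 20 µM, limit read from the data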;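 note: plate controls were DMSO wells with enzyme for no effect and wells lacking enzyme for full effect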
Target sequence (Q9GZU7 76-261 limits assumed): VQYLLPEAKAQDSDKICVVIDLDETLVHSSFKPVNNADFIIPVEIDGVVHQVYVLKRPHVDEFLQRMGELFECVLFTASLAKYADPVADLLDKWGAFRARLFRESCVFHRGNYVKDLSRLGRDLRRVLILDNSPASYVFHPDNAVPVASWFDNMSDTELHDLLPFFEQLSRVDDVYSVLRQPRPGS
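System: SCP-1 catalytic domain; Reagent: Phospho 17-mer peptide substrate; Doses: one concentration, 20 µM, with 1.0% DMSO; Incubation: 45 min room-temperature reaction, 5 min colour, 30 min stabiliser; Signal: Phosphate-binding colour reagent, absorbance read at 630 nm.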
SUMO1-SIM PPI = modulators of SUMO1 protein-protein interactions, primary screen, biochemical, uHTS; Small ubiquitin-related modifier 1 (Homo sapiens), P63165; SUMO1 binding to a labelled peptide, TR-FRET, 1 h; inhibition, % at 20 µM; hit rate 0.33% among 360,000; AID 602429, 2012; in the data active = inhibition above about 37%
Target sequence (P63165 whole entry, looked up): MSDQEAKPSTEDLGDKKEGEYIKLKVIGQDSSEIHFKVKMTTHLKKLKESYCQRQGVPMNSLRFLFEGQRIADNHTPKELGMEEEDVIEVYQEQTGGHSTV
LMPTP inh = LMPTP phosphatase inhibitors, primary screen, biochemical, fluorescence intensity, uHTS; Low molecular weight phosphotyrosine protein phosphatase (Homo sapiens), P24666; recombinant LMPTP-A, OMFP fluorogenic substrate; inhibition, % at 20 µM; hit rate 0.22% among 360,000; AID 651560, 2012;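 active = compounds that cut the enzyme signal by at least half of the control window in the single-dose screen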;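 note: plate controls were DMSO wells with enzyme plus substrate for no effect and substrate without enzyme for full effect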
Target sequence (P24666 whole entry, looked up): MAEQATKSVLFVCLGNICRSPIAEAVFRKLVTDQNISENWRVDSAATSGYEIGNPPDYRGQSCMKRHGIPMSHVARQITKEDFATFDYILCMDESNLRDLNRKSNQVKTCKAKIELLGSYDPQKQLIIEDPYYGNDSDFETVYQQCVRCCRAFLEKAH
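Assay system: LMPTP-A enzyme. Input: 0.625 nM LMPTP-A final. Probe or stimulus: 400 µM OMFP. Compound dosing: single 20 µM dose. Schedule: 50 min dark incubation at room temperature. Detection: fluorescence intensity of OMFP turnover product. Read-out: percent inhibition versus substrate-only and uninhibited controls. Benchmarks: no-enzyme low control, uninhibited high control.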
STEP inh = STEP phosphatase inhibitors, primary screen, biochemical, fluorescence intensity, uHTS; Tyrosine-protein phosphatase non-receptor type 5 (Homo sapiens), P54829; recombinant STEP, OMFP fluorogenic substrate; inhibition, % at 20 µM; hit rate 0.25% among 360,000; AID 588621, 2011;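 active = inhibition at 20 µM, scaled per plate between control wells, above about 37%, limit read from the data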;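 note: 0% = DMSO with enzyme and substrate and 100% = substrate only without enzyme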
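Test system: STEP tyrosine phosphatase / Reagent: OMFP at 25 µM / Doses: 20 µM, 1% DMSO / Read-out: percent inhibition scaled to no-enzyme and uninhibited-enzyme controls, plate-pattern corrected / Detection: FITC-channel fluorescence of OMFP product / Medium: Bis-Tris buffer pH 6.0, 2.5 mM DTT, 0.005% Tween 20 / Schedule: 20 min at room temperature, dark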
Scp-1 conf = Scp-1 phosphatase inhibitors, retest, confirmation, biochemical, colorimetric, single concentration | inhibition, % at 20 µM | recombinant SCP-1 catalytic domain, phosphate release, malachite green absorbance | hit rate 61% among 2,500 | AID 540281, 2011 | shares compounds with Scp-1 inhibitor;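 note: plate controls were DMSO with enzyme for no effect and buffer wells lacking enzyme for full effect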
MG interference = colorimetric readout interference by compounds, confirmation, artefact control for Scp-1 inhibitor project, biochemical, single concentration; AID 540313, 2011; apparent inhibition (interference), % at 20 µM; Colorimetric interference counterscreen, malachite green absorbance 630 nm; 2,500 tested, under 10 active; shares compounds with Scp-1 inhibitor;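 note: compounds added after enzyme reaction finished so only phosphate colour detection is probed; plate controls were DMSO wells with completed Scp-1 reaction for no effect and substrate wells lacking enzyme for full effect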
Scp1 DSF = Scp-1 binding by thermal shift, confirmation, orthogonal assay for Scp-1 inhibitor project, biophysical, differential scanning fluorimetry | Recombinant SCP1, Sypro Orange thermal shift Tm | thermal shift relative to vanadate control, % at 40 µM | hit rate 25% among 1,500 | shares compounds with Scp-1 inhibitor | AID 540329, 2011;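 active = substances whose mean melting-temperature shift, as a percentage of the reference inhibitor's shift, reaches about 5.3%, limit read from the data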;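 note: 0% = Tm of DMSO wells and 100% = Tm with sodium orthovanadate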
Numbers without * were called inactive; · = not tested or not shown.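 Rule for the calls, unless noted: active = inhibition of at least 30% at 20 µM; inactive = the rest.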

SMILES	DNMT1 block	Scp-1 inhibitor	SUMO1-SIM PPI	LMPTP inh	STEP inh	Scp-1 conf	MG interference	Scp1 DSF
CC(=O)c1ccc(S(=O)(=O)Oc2ccc(C(=O)O)cc2Cl)cc1	25	53*	4	-1	-4	24	-6	·
Cc1ccc(SCC(=O)Nc2ccc(-c3nnc(-c4ccco4)o3)cc2)cc1	16	70*	2	30	13	77*	-7	-21
Cc1ccc(C)c(OCCC(=O)OCC(=O)Nc2ccc(Cl)cn2)c1	1	-3	2	2	0	·	·	·
CC1CCN(Cc2c(O)ccc3c2O/C(=C\c2ccco2)C3=O)CC1	47	14	25	10	3	·	·	·
O=C(O)CCCN1C(=O)/C(=C/c2ccncc2)SC1=S	1	6	-27	-1	1	·	·	·
Cn1nnnc1SCC1=C(C(=O)O)N2C(=O)C(NC(=O)C3CC3c3ccccc3)C2SC1 (centres undefined)	27	59*	1	-1	4	70*	0	2
CCN(CC)C(=O)c1cccc(-c2csc(C(O)c3ccc(F)c(OC)c3)n2)c1 (centres undefined)	-6	·	-11	0	-1	·	·	·
COc1ccc2[nH]c(=O)c(CN(C(=O)c3ccco3)C(C)C)cc2c1	7	60*	4	-1	-2	4	-11	·
COc1ccc(OC)c(-c2nc3ccccc3nc2-c2ccccc2)c1	-2	58*	-11	2	-1	-27	-22	·
C[C@H](CO)N1C[C@H](C)[C@@H](CN(C)Cc2ccc(C(=O)O)cc2)Oc2c(NC(=O)c3ccncc3)cccc2C1=O	3	54*	4	-1	0	12	-11	·
CC(C)n1nc(C(=O)Nc2cccc(S(=O)(=O)N3CCOCC3)c2)c2ccccc2c1=O	-1	-7	-5	-1	2	·	·	·
O=C1NCCN1CCNS(=O)(=O)c1ccc(F)c(Cl)c1	2	-7	3	-1	-1	-18	-15	·
CCc1ccc(OCc2cccc(C(=O)N/N=C\c3cnn(C)c3C)c2)cc1	15	66*	7	14	4	78*	-4	-6
O=C(NCc1ccccn1)C1CCN(S(=O)(=O)c2cnc[nH]2)CC1	0	60*	0	1	-3	33*	-13	-5
O=C(O)/C=C\C(=O)Nc1cccc(NC(=O)c2ccccc2)c1	-2	1	7	-1	1	·	·	·
COc1ccc(OC)c(S(=O)(=O)NCC(=O)NC2CCCc3ccccc32)c1 (centres undefined)	-2	-2	3	1	1	·	·	·
COc1cc2nc(NC(=O)c3ccco3)sc(=O)c2cc1OC	10	51*	5	12	39	43*	-12	-16
N#Cc1c(/N=C/c2ccc(-c3ccc(C(=O)O)c(Cl)c3)o2)sc2c1CCCC2	9	17	-6	0	7	·	·	·
CCN(CC(=O)Nc1ccc(NC(C)=O)cc1)C(=O)c1cccc(S(=O)(=O)N2CCCC2)c1	-2	-3	3	-1	4	·	·	·
